Values after ≈ are worked out from the molar mass of the structure shown. Active and inactive are the calls of the source. The rule behind the calls is not given here.

This note sets out measurements from ChEMBL document CHEMBL3751709, “Concise Synthesis of Spergualin-Inspired Molecules With Broad-Spectrum Antibiotic Activity” (2015).

Holding throughout (assay type): functional
The subject of one test is Escherichia coli. In words: Antimicrobial activity against Escherichia coli K-12 MG1655 after 24 hrs by double dilution method. The gist of the method:
(§1)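 Double (2-fold) dilution series added to inoculum at OD600 0.1, giving final 256 to 2 μg/mL. H. influenzae was scraped from agar into supplemented BHI medium. Other strains were diluted from an overnight LB culture (37 °C, 200 rpm) into LB. Plates were covered and shaken at 200 rpm, 37 °C, for 24 h before MIC was read. At least two runs in triplicate.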

The next test relates to Bacillus anthracis. Description: Antimicrobial activity against Bacillus anthracis 34F2 Sterne after 24 hrs by double dilution method.
The subject of the next test is Bacillus cereus. Description: Antimicrobial activity against Bacillus cereus ATCC 11778 after 24 hrs by double dilution method. The method, boiled down:
as §1

The subject of another test is Bacillus subtilis. In words: Antimicrobial activity against Bacillus subtilis 168 after 24 hrs by double dilution method. The method, boiled down:
as §1

Test [1] deals with Staphylococcus aureus. In words: Antimicrobial activity against Staphylococcus aureus RN4220 after 24 hrs by double dilution method. The method, boiled down:
as §1

The next test deals with Haemophilus influenzae. Description: Antimicrobial activity against Haemophilus influenzae ATCC 51907 after 24 hrs by double dilution method. The gist of the method:
as §1

Test [2] concerns Staphylococcus aureus. In words: Bactericidal activity against Staphylococcus aureus RN4220 8 to 16 ug/ml at after 4 to 24 hrs by time kill assay. The gist of the method:
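Time-kill: 5 mL S. aureus cultures at OD600 0.1 were treated with compound (final 8 to 16 μg/mL) or DMSO. 100 μL was sampled at 0, 4 and 24 h, serially diluted 10-fold in sterile PBS, and 2 μL spotted on LB agar to count CFUs.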

Turning to `N=C(N)NCCCC[C@H](O)CC(=O)N[C@@H](O)C(=O)NCCCCNCCCN`, the MIC in the test on Escherichia coli (K-12 MG1655, 24 h) was determined as 50 µg/mL (≈ 124 µM); against Bacillus anthracis it was 12.5 µg/mL (≈ 31 µM); with Bacillus cereus (ATCC 11778, 24 h) it was 50 µg/mL (≈ 124 µM); in the test with Bacillus subtilis (subsp. subtilis str. 168, 24 h) it was 6.25 µg/mL (≈ 15.5 µM); in the test with Staphylococcus aureus [1] (RN4220, 24 h) it was 6.25 µg/mL (≈ 15.5 µM).
Regarding `O=Cc1ccc(Br)cc1`, the MIC result with Escherichia coli, in the test on Haemophilus influenzae, in the test with Bacillus anthracis, in the test with Bacillus cereus, with Bacillus subtilis (subsp. subtilis str. 168) and in the test with Staphylococcus aureus [1] was “inactive” each time.
In the case of `NCc1ccccc1`, the MIC result in the test with Escherichia coli, with Haemophilus influenzae, in the test with Bacillus anthracis, in the test on Bacillus cereus, with Bacillus subtilis (subsp. subtilis str. 168) and in the test with Staphylococcus aureus [1] was “inactive” in each case.
In the case of `NCCCCNCCCN`, the MIC entry in the test on Escherichia coli, with Haemophilus influenzae, in the test on Bacillus anthracis, in the test with Bacillus cereus, in the test on Bacillus subtilis (subsp. subtilis str. 168) and in the test on Staphylococcus aureus [1] was “inactive” each time.
On to `CN(C)[C@@H]1C(O)=C(C(N)=O)C(=O)[C@@]2(O)C(O)=C3C(=O)c4c(O)cccc4[C@@](C)(O)[C@H]3C[C@@H]12` [TETRACYCLINE], for which the MIC in the test on Escherichia coli (K-12 MG1655, 24 h) was less than 2 µg/mL; with Haemophilus influenzae (ATCC 51907, 24 h), less than 2 µg/mL; against Bacillus anthracis, less than 2 µg/mL; in the test on Bacillus cereus (ATCC 11778, 24 h), less than 2 µg/mL; with Bacillus subtilis (subsp. subtilis str. 168, 24 h), less than 2 µg/mL; with Staphylococcus aureus [1] (RN4220, 24 h), less than 2 µg/mL.
As for `CCCC(=O)N(Cc1ccccc1)C(C(=O)NCCCCN)c1ccc(Br)cc1` (stereo not drawn), the MIC amounted to 256 µg/mL (≈ 556 µM) against Escherichia coli (K-12 MG1655, 24 h); 64 µg/mL (≈ 139 µM) against Haemophilus influenzae (ATCC 51907, 24 h); 32 µg/mL (≈ 69.5 µM) against Bacillus anthracis; 32 µg/mL (≈ 69.5 µM) in the test on Bacillus cereus (ATCC 11778, 24 h); 16 µg/mL (≈ 34.8 µM) in the test on Bacillus subtilis (subsp. subtilis str. 168, 24 h); 32 µg/mL (≈ 69.5 µM) in the test with Staphylococcus aureus [1] (RN4220, 24 h).
With `CC(C)SCC(=O)NCC(=O)NCc1ccccc1`, the MIC in the test on Escherichia coli (K-12 MG1655, 24 h) is more than 128 µg/mL; in the test on Haemophilus influenzae (ATCC 51907, 24 h), more than 128 µg/mL; against Bacillus anthracis, more than 128 µg/mL; against Bacillus cereus (ATCC 11778, 24 h), more than 128 µg/mL; in the test on Bacillus subtilis (subsp. subtilis str. 168, 24 h), more than 128 µg/mL; in the test on Staphylococcus aureus [1] (RN4220, 24 h), more than 128 µg/mL.
Consider `O=C(O)CCS`, for which the MIC result with Escherichia coli, with Haemophilus influenzae, in the test with Bacillus anthracis, with Bacillus cereus, in the test on Bacillus subtilis (subsp. subtilis str. 168) and with Staphylococcus aureus [1] was “inactive” in each case.
Consider `NCCCCNC(=O)C(c1ccc(Br)cc1)N(Cc1ccccc1)C(=O)CCS` (stereo not drawn), for which the Activity result with Escherichia coli, in the test on Haemophilus influenzae, with Bacillus anthracis, with Bacillus cereus, in the test with Bacillus subtilis (subsp. subtilis str. 168) and in the test with Staphylococcus aureus [1] was “Dose-dependent effect” in each case. In addition, the Activity in the test with Staphylococcus aureus [2] is listed as more than 3 log10CFU. For the same compound, the MIC in the test on Escherichia coli (K-12 MG1655, 24 h) worked out at 32 µg/mL (≈ 66.9 µM); against Haemophilus influenzae (ATCC 51907, 24 h), 16 µg/mL (≈ 33.4 µM); in the test with Bacillus anthracis, 4 µg/mL (≈ 8.36 µM); against Bacillus cereus (ATCC 11778, 24 h), 8 µg/mL (≈ 16.7 µM); against Bacillus subtilis (subsp. subtilis str. 168, 24 h), 4 µg/mL (≈ 8.36 µM); against Staphylococcus aureus [1] (RN4220, 24 h), 8 µg/mL (≈ 16.7 µM).
Take `N#Cc1ccc(C(=O)N(CCCc2ccccc2)CC(=O)N2CCNCC2)cc1`: the MIC is more than 128 µg/mL in the test with Escherichia coli (K-12 MG1655, 24 h); more than 128 µg/mL against Haemophilus influenzae (ATCC 51907, 24 h); more than 128 µg/mL against Bacillus anthracis; more than 128 µg/mL in the test with Bacillus cereus (ATCC 11778, 24 h); more than 128 µg/mL against Bacillus subtilis (subsp. subtilis str. 168, 24 h); more than 128 µg/mL with Staphylococcus aureus [1] (RN4220, 24 h).
Take `CCC(C)C(=O)NCC(=O)N1CCN(Cc2ccccc2)CC1` (stereo not drawn): the MIC in the test with Escherichia coli (K-12 MG1655, 24 h) was more than 128 µg/mL; in the test on Haemophilus influenzae (ATCC 51907, 24 h), more than 128 µg/mL; against Bacillus anthracis, more than 128 µg/mL; against Bacillus cereus (ATCC 11778, 24 h), more than 128 µg/mL; against Bacillus subtilis (subsp. subtilis str. 168, 24 h), more than 128 µg/mL; in the test on Staphylococcus aureus [1] (RN4220, 24 h), more than 128 µg/mL.
As for `CC(C)C1CCC(C(=O)NCC(=O)NCc2ccccc2)CC1` (stereo not drawn), the MIC was more than 128 µg/mL in the test on Escherichia coli (K-12 MG1655, 24 h); more than 128 µg/mL against Haemophilus influenzae (ATCC 51907, 24 h); more than 128 µg/mL against Bacillus anthracis; more than 128 µg/mL with Bacillus cereus (ATCC 11778, 24 h); more than 128 µg/mL with Bacillus subtilis (subsp. subtilis str. 168, 24 h); more than 128 µg/mL in the test on Staphylococcus aureus [1] (RN4220, 24 h).
